Measurements collected from several papers.
Lines come from different studies, so protocols differ.
Target: RAC-gamma serine/threonine-protein kinase (AKT3, Homo sapiens, UniProt Q9Y243)

Compound | test | setting | measurement | value
CNC(=O)c1cc(Oc2ccc(NC(=O)Nc3ccc(Cl)c(C(F)(F)F)c3)cc2)ccn1 | enzyme activity, inhibitor | 0.3 µM | inhibition | -4%
Cn1c2c(Cl)c(Cl)ccc2c2cn[nH]c(=O)c21 | thermal stability, DSF | 10 µM | ΔTm | 0.1 °C
O=C1Nc2ccc(Cl)cc2C1=Cc1cc(Cl)c(O)c(Cl)c1 | cell-free assay | 0.5 µM | remaining signal | 96.9%
CO[C@@H](C)c1c(Nc2ccc([C@@H](N(C)C(=O)C3CCS(=O)(=O)CC3)C(F)(F)F)cc2)cnc2cc(Cl)nn12 | cell-free assay, competition with immobilised ligand | 1 µM | remaining binding | 65%
CC/C(=N\NC(=O)NCc1cccc(O)c1)c1ccc(O)c(C)c1O | enzyme activity, inhibitor | 0.1 µM | inhibition | 22.8%
Cc1ccc(C(=O)NCc2ccsc2)cc1C#Cc1cn(C(C)C)c2ncnc(N)c12 | enzyme activity, inhibitor | 1 µM | activity vs control | 79%
Cn1c2c(c3ccc(Cl)c(Cl)c31)C(C#N)C1(CCOCC1)NC2=O (stereo not shown) | thermal stability, DSF | 10 µM | ΔTm | -0.1 °C
CN1CC(Oc2cnc(C#N)cc2-c2ccn3nc(NC(=O)C4CC4)cc3c2)C1 | enzyme activity, inhibitor | 1 µM | inhibition | 7%
O=C1NC(=O)c2cc(Nc3ccc(F)cc3)c(Nc3ccc(F)cc3)cc21 | cell-free assay | 0.5 µM | remaining signal | 100%
Cc1ccc(NC(=O)c2ccc(C)c(C(F)(F)F)c2)cc1C#Cc1nn(C2CCC(O)CC2)c2ncnc(N)c12 (stereo not shown) | cell-free assay | 10 µM | remaining signal | 94%
CN(C)CC#Cc1ccc(OCCCc2sc(N3CCc4cccc(C(=O)Nc5nc6ccccc6s5)c4C3)nc2C(=O)O)c(F)c1 | cell-free assay, competition with immobilised ligand | 1 µM | remaining binding | 100%
Cc1sc(C(=O)NC2COC2)cc1-n1cc(NC(=O)Nc2c(F)cccc2Cl)cn1 | enzyme activity, inhibitor | 10 µM | remaining activity | 94.8%
Cn1c2c(c3ccc(Cl)c(Cl)c31)C(C#N)C1(CCN(C(=O)OC(C)(C)C)CC1)NC2=O (racemic) | thermal stability, DSF | 10 µM | ΔTm | -0.1 °C
COc1cc(F)ccc1-c1ncnc(Nc2cccc(C[S@](C)(=N)=O)c2)n1 | enzyme activity, inhibitor | 10 µM | activity vs control | 100%
CCC1(CC)NC(=O)c2c(c3ccc(Cl)c(Cl)c3n2C)C1C#N (stereo not shown) | thermal stability, DSF | 10 µM | ΔTm | 0.1 °C
CC(C)(C)c1nc2c(s1)c1nc(N)ncc1c1ccc(NS(=O)(=O)c3c(F)cccc3F)c(F)c12 | enzyme activity, inhibitor, radiometric | 1 µM | remaining activity | 89%

Compound | test | setting | measurement | value
N#CCCc1ccc2c(c1)-c1[nH]c3ccc([N+](=O)[O-])cc3c1CC(=O)N2 | cell-free assay | 0.5 µM | remaining signal | 95.5%
CCCOc1ccc(OC)c(F)c1C(=O)c1ccc(C(=O)N[C@@H]2CNC[C@H]2NC(=O)c2ccc3[nH]ncc3c2)cc1 | enzyme activity, inhibitor | 50 nM | remaining activity | 97%
Cn1nc(C(F)(F)F)cc1-c1cnc(N2CCc3cc(S(=O)(=O)Nc4c(F)cc(Cl)cc4F)cc(N4CCCC4=O)c32)nc1 | cell-free assay, competition with immobilised ligand | 1 µM | remaining binding | 84%
Cn1c2c(c3ccc(Cl)c(Cl)c31)C(C#N)C(C)(C)NC2=O (stereo not shown) | thermal stability, DSF | 10 µM | ΔTm | -0.2 °C
Cc1ccc(NC(=O)c2ccc(CN3CCN(C)CC3)cc2)cc1Nc1nc(-c2cccnc2)cs1 | cell-free assay | 0.5 µM | remaining signal | 102%
CN(c1ccnc(CNc2nc(Nc3ccc4c(c3)CC(=O)N4)ncc2C(F)(F)F)n1)S(C)(=O)=O | cell-free assay, competition with immobilised ligand | 1 µM | remaining binding | 100%
COc1cc2ncnc(Nc3ccc(Oc4ccccc4)c(C)c3C)c2cc1OC | enzyme activity, inhibitor | 1 µM | inhibition | 1%
Cn1nc(C(=O)NCc2ccc(C(=O)O)cc2)cc1-c1ccc2[nH]ccc2c1 | cell-free assay, competition with immobilised ligand | 0.1 µM | remaining binding | 88%
Cn1c2c(c3ccc(Cl)c(Cl)c31)C(C#N)C1(CCCC1)NC2=O (stereo not shown) | thermal stability, DSF | 10 µM | ΔTm | -0.1 °C
CS(=O)(=O)N1CCCC(NC(=O)[C@H](CCC2CCCCC2)NC(=O)c2ccc(CNC(=O)c3cnc4ccccn34)cc2)C1 (stereo partly shown) | cell-free assay, competition with immobilised ligand | 0.1 µM | remaining binding | 100%
Cn1c2c(Cl)c(Cl)ccc2c2cc(N)[nH]c(=O)c21 | thermal stability, DSF | 10 µM | ΔTm | 0.3 °C
Cn1cc(Cl)c2c(Oc3c(F)cc(Nc4cc(Cl)nc(N)n4)cc3F)ccnc21 | cell-free assay, competition with immobilised ligand | 0.1 µM | remaining binding | 98%
O=C(Nc1cnn(-c2csc(C(=O)NC3COC3)c2)c1)Nc1ccccc1Cl | enzyme activity, inhibitor | 5 µM | remaining activity | 87.3%
Cc1cc(NC(=O)c2cccc(S(F)(F)(F)(F)F)c2)cc(-n2ccn3nc(-c4cccnc4)cc23)c1 | cell-free assay, competition with immobilised ligand | 1 µM | remaining binding | 100%
Cc1ccc(C(=O)Nc2ccc(CN3CCN(C)CC3)c(C(F)(F)F)c2)cc1C#Cc1cnc2cccnn12 | enzyme activity, inhibitor | 23.5 nM | remaining activity | 100%
